# Experimental data: ChEMBL document CHEMBL1123593, “2,4-diamino-6,7-dimethoxyquinazolines. 1. 2-[4-(1,4-benzodioxan-2-ylcarbonyl)piperazin-1-yl] derivatives as alpha 1-adrenoceptor antagonists and antihypertensive agents” (J Med Chem, 1987)
# Activity calls are given as the source filed them. No cut-off for these calls is given here.
# Key:
# [1] = target: T1, Adrenergic receptor alpha-1 (Rattus norvegicus, UniProt P15823+P23944+P43140); test: Compound was tested for its binding affinity for alpha-1 adrenergic receptor site by displacement of [3H]prazosin at 0.15 nM concentration
# T1 sequence (P15823 whole entry): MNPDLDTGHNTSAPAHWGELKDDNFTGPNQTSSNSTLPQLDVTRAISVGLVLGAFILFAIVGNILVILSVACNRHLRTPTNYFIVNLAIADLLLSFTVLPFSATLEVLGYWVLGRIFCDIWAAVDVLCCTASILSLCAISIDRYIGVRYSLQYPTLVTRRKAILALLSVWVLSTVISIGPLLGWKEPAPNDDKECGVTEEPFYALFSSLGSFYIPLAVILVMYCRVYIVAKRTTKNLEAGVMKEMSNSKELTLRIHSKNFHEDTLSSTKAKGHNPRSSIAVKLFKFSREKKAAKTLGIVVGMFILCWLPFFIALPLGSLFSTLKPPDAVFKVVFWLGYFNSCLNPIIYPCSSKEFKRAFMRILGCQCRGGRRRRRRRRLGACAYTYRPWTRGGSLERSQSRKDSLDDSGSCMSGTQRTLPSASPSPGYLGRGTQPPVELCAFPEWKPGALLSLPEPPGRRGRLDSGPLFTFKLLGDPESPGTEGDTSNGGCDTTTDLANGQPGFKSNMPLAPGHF
# T1 sequence (P23944 whole entry): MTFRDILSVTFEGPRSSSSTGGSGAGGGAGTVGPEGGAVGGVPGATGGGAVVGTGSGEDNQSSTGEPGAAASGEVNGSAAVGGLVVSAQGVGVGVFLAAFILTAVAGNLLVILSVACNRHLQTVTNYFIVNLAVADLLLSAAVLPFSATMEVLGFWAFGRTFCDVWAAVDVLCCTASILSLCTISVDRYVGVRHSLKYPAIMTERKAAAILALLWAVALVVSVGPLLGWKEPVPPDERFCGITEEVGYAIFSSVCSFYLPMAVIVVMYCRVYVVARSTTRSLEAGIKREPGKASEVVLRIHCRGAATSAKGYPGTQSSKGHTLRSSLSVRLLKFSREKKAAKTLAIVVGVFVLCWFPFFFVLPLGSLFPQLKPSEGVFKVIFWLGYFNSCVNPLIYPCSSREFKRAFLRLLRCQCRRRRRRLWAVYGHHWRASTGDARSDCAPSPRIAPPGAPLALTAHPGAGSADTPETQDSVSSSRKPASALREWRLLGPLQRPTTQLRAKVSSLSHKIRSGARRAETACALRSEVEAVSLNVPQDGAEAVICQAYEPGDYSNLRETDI
# T1 sequence (P43140 whole entry): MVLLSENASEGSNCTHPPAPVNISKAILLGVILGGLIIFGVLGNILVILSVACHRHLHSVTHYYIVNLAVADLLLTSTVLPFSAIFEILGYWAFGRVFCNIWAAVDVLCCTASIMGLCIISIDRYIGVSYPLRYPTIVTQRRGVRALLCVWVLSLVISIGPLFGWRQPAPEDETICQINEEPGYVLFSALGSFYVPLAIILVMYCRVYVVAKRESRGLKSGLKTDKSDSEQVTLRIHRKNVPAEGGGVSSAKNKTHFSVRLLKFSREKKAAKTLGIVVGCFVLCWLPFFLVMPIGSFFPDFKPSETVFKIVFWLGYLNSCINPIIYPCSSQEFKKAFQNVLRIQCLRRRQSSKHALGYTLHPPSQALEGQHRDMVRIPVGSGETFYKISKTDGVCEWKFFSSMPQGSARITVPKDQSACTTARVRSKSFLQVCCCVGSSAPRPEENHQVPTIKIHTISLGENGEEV
# Rattus norvegicus [2] = test: Percent reduction in blood pressure in spontaneously hypertensive rats (SHR) at peroral dose of 5 mg/kg was determined after 6 hr; type: functional; conditions: route oral
# Procedure, shortened: (§1)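 Single oral gavage dose of 5 mg/kg to groups of six spontaneously hypertensive rats, all with starting systolic pressure above 175 mmHg. Rats were warmed at 33 °C for 20–30 min before readings. Systolic pressure was taken by tail cuff with a variable capacitance transducer, predose and at 1, 2, 4 and 6 h. Percent reduction from predose is given. Saline-dosed controls (n = 10) were run.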
# Rattus norvegicus [3] = test: Percent reduction in blood pressure in spontaneously hypertensive rats (SHR) at peroral dose of 5 mg/kg was determined after 1 hr; type: functional; conditions: route oral
# Procedure, shortened: as §1
# [4] = target: T2, Adrenergic receptor alpha-1 (Homo sapiens) (UniProt P35348+P25100+P35368); test: Antagonist activity against post junctional alpha-1 adrenergic receptor was measured by Kerbs super fused rabbit pulmonary artery preparations labeled with [3H]- norepinephrine.; type: functional; conditions: Oryctolagus cuniculus; target entry is the homologue from another species
# Procedure, shortened: (§2)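 Rabbit pulmonary artery superfused in Krebs after [3H]-noradrenaline labelling, with transmural electrical stimulation (3 Hz, 0.05 h). Postjunctional response was read as contraction on an isometric transducer. Percent antagonism was plotted against compound concentration. EC40-post, the concentration giving 40% reduction of contractile response, was read from the graph. Values are averaged from two experiments, six for some.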
# [5] = target: T1, Adrenergic receptor alpha-1; test: Compound was tested for its binding affinity for alpha-1 adrenergic receptor site by displacement of [3H]prazosin at 0.15 nM concentration; remark: listed apart in the source
# [6] = target: T3, Adrenergic receptor alpha-2 (Homo sapiens) (UniProt P08913+P18825+P18089); conditions: Oryctolagus cuniculus; Pulmonary artery
# [7] = target: T1, Adrenergic receptor alpha-1; test: Compound was tested for its binding affinity for alpha-1 adrenergic receptor site by displacement of [3H]prazosin at 0.15 nM concentration; remark: listed apart in the source
# [8] = target: T2, Adrenergic receptor alpha-1 (Homo sapiens); test: Antagonist activity against post junctional alpha-1 adrenergic receptor was measured by Kerbs super fused rabbit pulmonary artery preparations labeled with [3H]- norepinephrine; type: functional, tissue-based; conditions: Oryctolagus cuniculus, target entry is the homologue from another species
# Procedure, shortened: as §2
# [9] = target: T2, Adrenergic receptor alpha-1 (Homo sapiens); test: Antagonist activity against post junctional Alpha-1 adrenergic receptor was measured by Kerbs super fused rabbit pulmonary artery preparations labeled with [3H]- norepinephrine.; type: functional, tissue-based; conditions: Oryctolagus cuniculus, target entry is the homologue from another species
# Procedure, shortened: as §2
# [10] = target: T1, Adrenergic receptor alpha-1; test: Compound was tested for its binding affinity for alpha-1 adrenoceptor site by displacement of [3H]-prazosin at 0.15 nM concentration
# [11] = target: T3, Adrenergic receptor alpha-2 (Homo sapiens); test: Antagonist activity against prejunctional alpha-2 adrenergic receptor was measured by Kerbs super fused rabbit pulmonary artery preparations labeled with [3H]- norepinephrine; NA means no activity.; type: functional; conditions: Oryctolagus cuniculus; target entry is the homologue from another species
# Procedure, shortened: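 [3H]-noradrenaline-labelled rabbit pulmonary artery, Krebs-superfused and stimulated transmurally (3 Hz, 0.05 h). Prejunctional action was read as [3H] overflow by liquid scintillation counting and plotted against compound concentration. EC40-pre, the concentration producing a 40% increase in [3H] overflow, was read from the graph. Values are averaged from two experiments, six for some.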
SMILES,Reduction (Rattus norvegicus [2]) [%],Reduction (Rattus norvegicus [3]) [%],Ki [5] [nM],other results
COc1cc2nc(N3CCN(C(=O)C4(C)COc5ccccc5O4)CC3)nc(N)c2cc1OC (configuration not stated),9,8,,Ki [1]: 1.5 nM
COc1cc2nc(N3CCN(C(=O)c4ccco4)CC3)nc(N)c2cc1OC [PRAZOSIN],29,33,,EC40 [4]: 4.5 nM
COc1cc2nc(N3CCN(C(=O)C4Oc5ccccc5OC4C)CC3)nc(N)c2cc1OC (trans isomer) [listing 1 of 2 here],,,2.1,Reduction (Rattus norvegicus [2]; 5 mg/kg): 21%; Reduction (Rattus norvegicus [3]; 5 mg/kg): 21%
COc1cc2nc(N3CCN(C(=O)C4COc5cccc(C)c5O4)CC3)nc(N)c2cc1OC (configuration not stated),22,16,3.7,EC40 [4]: 26 nM; EC40 [6]: inactive
COc1cc2nc(N3CCN(C(=O)C4COc5ccc(S(=O)(=O)N(C)C)cc5O4)CC3)nc(N)c2cc1OC (configuration not stated),8,10,6.5,
COc1cc2nc(N3CCN(C(=O)C4COc5ccc(C(C)=O)cc5O4)CC3)nc(N)c2cc1OC (configuration not stated),24,19,3,
COc1cc2nc(N3CCN(C(=O)C4COc5cccc(OC)c5O4)CC3)nc(N)c2cc1OC (configuration not stated),13,14,,Ki [7]: 2.4 nM
COc1cc2nc(N3CCN(C(=O)C4COc5cc(C(C)=O)ccc5O4)CC3)nc(N)c2cc1OC (configuration not stated),24,26,6.4,
COc1cc2nc(N3CCCN(C(=O)C4COc5ccccc5O4)CC3)nc(N)c2cc1OC (configuration not stated),12,22,1.6,
"COc1cc2nc(N3CCN(C(=O)C4COc5ccccc5O4)CC3)nc(N)c2cc1OC (single isomer, unassigned; (+)) [DOXAZOSIN]",,,2.6,Reduction (Rattus norvegicus [2]; 5 mg/kg): 24%; Reduction (Rattus norvegicus [3]; 5 mg/kg): 27%
COc1cc2nc(N3CCN(C(=O)C4COc5cc(Cl)ccc5O4)CC3)nc(N)c2cc1OC (configuration not stated),23,27,12.6,
"COc1cc2nc(N3CCN(C(=O)C4COc5ccccc5O4)CC3)nc(N)c2cc1OC (single isomer, unassigned; (-))",,,,EC40 [4]: 40 nM
COc1cc2nc(N3CCN(C(=O)C4CCOc5ccccc5O4)CC3)nc(N)c2cc1OC (configuration not stated),16,21,3.8,
"COc1cc2nc(N3CCN(C(=O)C4COc5ccccc5O4)CC3)nc(N)c2cc1OC (single isomer, unassigned; (-)) [DOXAZOSIN]",,,2.2,Reduction (Rattus norvegicus [3]; 5 mg/kg): 12%
COc1cc2nc(N3CCN(C(=O)C4Oc5ccccc5OC4C)CC3)nc(N)c2cc1OC (trans isomer) [listing 2 of 2 here],,,,EC40 [4]: 13 nM; EC40 [6]: inactive
COc1cc2nc(N3CCN(C(=O)C4COc5ccccc5O4)CC3)nc(N)c2cc1OC (stereo in doubt; 1) [DOXAZOSIN],,,1.1,Reduction (Rattus norvegicus [2]; 5 mg/kg): 27%; Reduction (Rattus norvegicus [3]; 5 mg/kg): 23%
COc1cc2nc(N3CCN(C(=O)C4COc5ccccc5O4)CC3)nc(N)c2cc1OC (stereo in doubt; 1),,,,EC40 [4]: 50 nM
"COc1cc2nc(N3CCN(C(=O)C4COc5ccccc5O4)CC3)nc(N)c2cc1OC (single isomer, unassigned; (+))",,,,EC40 [4]: 7 nM
COc1cc2nc(N3CCN(C(=O)C4COc5cc(Cl)c(Cl)cc5O4)CC3)nc(N)c2cc1OC (configuration not stated),9,6,13.3,
COc1cc2nc(N3CCN(C(=O)C4COc5cccc(C(C)C)c5O4)CC3)nc(N)c2cc1OC (configuration not stated),3,6,6.7,EC40 [6]: inactive; EC40 [8]: 130 nM
COc1cc2nc(N3CCN(C(=O)C4COc5ccccc5O4)C(C)C3)nc(N)c2cc1OC (configuration not stated),13,18,6.5,
COc1cc2nc(N3CCN(C(=O)C4Oc5ccccc5OC4C)CC3)nc(N)c2cc1OC (cis isomer) [listing 1 of 2 here],,,,EC40 [4]: 27 nM; EC40 [6]: inactive
COc1ccc2c(c1)OCC(C(=O)N1CCN(c3nc(N)c4cc(OC)c(OC)cc4n3)CC1)O2 (configuration not stated),23,34,,EC40 [9]: 10 nM; Ki [10]: 5.6 nM; EC40 [11]: inactive
COc1cc2nc(N3CCN(C(=O)C4COc5cc(C)c(C)cc5O4)CC3)nc(N)c2cc1OC (configuration not stated),20,14,7.8,
COc1cc2nc(N3CCN(C(=O)C4Oc5ccccc5OC4C)CC3)nc(N)c2cc1OC (cis isomer) [listing 2 of 2 here],,,0.7,Reduction (Rattus norvegicus [2]; 5 mg/kg): 25%; Reduction (Rattus norvegicus [3]; 5 mg/kg): 23%
